Measurements taken from ChEMBL document CHEMBL4837214, “Design, synthesis, and biological evaluation of novel tetrahydroprotoberberine derivatives to reduce SREBPs expression for the treatment of hyperlipidemia” (Eur J Med Chem, 2021).
Calls of active or inactive are those of the source. No cut-off for these calls is given here.

Tested on: HepG2
Experiment: Cytotoxicity against human HepG2 cells assessed as reduction in cell viability at 10 uM after 24 hrs by CCK8 assay
Assay type: functional

Compound	Activity [%]
COc1cc2c(cc1OC)C1Cc3ccc(OC)c(OS(=O)(=O)c4c(C(C)C)cc(C(C)C)cc4C(C)C)c3CN1CC2 (centres undefined)	91.1
COc1cc2c(cc1OC)C1Cc3ccc(OC)c(OS(=O)(=O)c4ccc(Cl)c([N+](=O)[O-])c4)c3CN1CC2 (centres undefined)	94.7
COc1ccc2c(c1OS(=O)(=O)c1cc(C)ccc1C)CN1CCc3cc4c(cc3C1C2)OCO4 (centres undefined)	84.5
COc1ccc2c(c1OC(=O)c1cccc(Br)c1)CN1CCc3cc4c(cc3C1C2)OCO4 (centres undefined)	85
COc1ccc2c(c1OS(=O)(=O)c1ccccc1[N+](=O)[O-])CN1CCc3cc4c(cc3C1C2)OCO4 (centres undefined)	88.8
COc1cc2c(cc1OC)C1Cc3ccc(OC)c(OC(=O)C45CC6CC(CC(C6)C4)C5)c3CN1CC2 (centres undefined)	99.3
COc1ccc2c(c1OS(=O)(=O)c1ccc(Cl)c([N+](=O)[O-])c1)CN1CCc3cc4c(cc3C1C2)OCO4 (centres undefined)	93.4
COc1ccc2c(c1OC(=O)c1cccc(C)c1)CN1CCc3cc4c(cc3C1C2)OCO4 (centres undefined)	90.1
COc1cc2c(cc1OC)C1Cc3ccc(OC)c(OS(=O)(=O)c4ccccc4[N+](=O)[O-])c3CN1CC2 (centres undefined)	84.8
COc1cc2c(cc1OC)C1Cc3ccc(OC)c(OS(=O)(=O)c4cc(C)ccc4C)c3CN1CC2 (centres undefined)	81.4
COc1ccc2c(c1OC(=O)C(C)(C)CCl)CN1CCc3cc4c(cc3C1C2)OCO4 (centres undefined)	99.6
COc1ccc2c(c1OS(=O)(=O)c1ccc(F)cc1)CN1CCc3cc4c(cc3C1C2)OCO4 (centres undefined)	86.8
COc1ccc2c(c1OC(=O)c1ccc(CCl)cc1)CN1CCc3cc4c(cc3C1C2)OCO4 (centres undefined)	97.8
CCCOc1c(OC)ccc2c1CN1CCc3cc4c(cc3C1C2)OCO4 (centres undefined)	101.5
COc1ccc2c(c1OC(=O)c1ccco1)CN1CCc3cc4c(cc3C1C2)OCO4 (centres undefined)	83.9
COc1ccc2c(c1OC(=O)c1ccc(F)cc1)CN1CCc3cc4c(cc3C1C2)OCO4 (centres undefined)	85.6
COc1cc2c(cc1OC)C1Cc3ccc(OC)c(OC(=O)c4ccc(CCl)cc4)c3CN1CC2 (centres undefined)	88.3
COc1ccc2c(c1OS(=O)(=O)c1cccs1)CN1CCc3cc4c(cc3C1C2)OCO4 (centres undefined)	93.4
C=C(C)C(=O)Oc1c(OC)ccc2c1CN1CCc3cc(OC)c(OC)cc3C1C2 (centres undefined)	95.4
COc1cc2c(cc1OC)C1Cc3ccc(OC)c(OS(=O)(=O)c4ccc(Br)cc4)c3CN1CC2 (centres undefined)	86.5
CCS(=O)(=O)Oc1c(OC)ccc2c1CN1CCc3cc(OC)c(OC)cc3C1C2 (centres undefined)	87.7
COc1cc2c(cc1OC)C1Cc3ccc(OC)c(OS(=O)(=O)c4ccc(F)cc4)c3CN1CC2 (centres undefined)	93.4
COc1cc2c(cc1OC)C1Cc3ccc(OC)c(OC(=O)c4cccc(Br)c4)c3CN1CC2 (centres undefined)	80.2

Compound	Activity [%]
COc1ccc2c(c1OS(=O)(=O)c1c(C(C)C)cc(C(C)C)cc1C(C)C)CN1CCc3cc4c(cc3C1C2)OCO4 (centres undefined)	92.8
COc1cc2c(cc1OC)C1Cc3ccc(OC)c(OC(=O)c4ccc(F)cc4)c3CN1CC2 (centres undefined)	95.1
CCOc1c(OC)ccc2c1CN1CCc3cc4c(cc3C1C2)OCO4 (centres undefined)	87.7
COc1cc2c(cc1OC)C1Cc3ccc(OC)c(OC(=O)C4CCCCC4)c3CN1CC2 (centres undefined)	85.5
CCOc1ccccc1C(=O)Oc1c(OC)ccc2c1CN1CCc3cc(OC)c(OC)cc3C1C2 (centres undefined)	84.6
COc1ccc2c(c1OS(=O)(=O)c1c(C)cc(C)cc1C)CN1CCc3cc4c(cc3C1C2)OCO4 (centres undefined)	80.7
COc1ccc2c(c1OC(=O)C1CC1)CN1CCc3cc4c(cc3C1C2)OCO4 (centres undefined)	90.7
COc1ccc2c(c1OCc1cc(F)ccc1F)CN1CCc3cc4c(cc3C1C2)OCO4 (centres undefined)	87.7
CCOc1ccccc1C(=O)Oc1c(OC)ccc2c1CN1CCc3cc4c(cc3C1C2)OCO4 (centres undefined)	96
CCCS(=O)(=O)Oc1c(OC)ccc2c1CN1CCc3cc(OC)c(OC)cc3C1C2 (centres undefined)	80.2
C/C=C/C(=O)Oc1c(OC)ccc2c1CN1CCc3cc(OC)c(OC)cc3C1C2 (centres undefined)	81.7
COc1cc2c(cc1OC)C1Cc3ccc(OC)c(OC(=O)c4cccc(C)c4)c3CN1CC2 (centres undefined)	84.3
COc1cc2c(cc1OC)C1Cc3ccc(OC)c(OS(=O)(=O)c4c(C)cc(C)cc4C)c3CN1CC2 (centres undefined)	73.3
COc1cc2c(cc1OC)C1Cc3ccc(OC)c(OS(=O)(=O)c4cccs4)c3CN1CC2 (centres undefined)	89.2
CCCCOc1c(OC)ccc2c1CN1CCc3cc4c(cc3C1C2)OCO4 (centres undefined)	98.1
C/C=C/C(=O)Oc1c(OC)ccc2c1CN1CCc3cc4c(cc3C1C2)OCO4 (centres undefined)	84.3
COc1cc2c(cc1OC)C1Cc3ccc(OC)c(OC(=O)C4CC4)c3CN1CC2 (centres undefined)	91.2
COc1ccc2c(c1OC(=O)C1CCCCC1)CN1CCc3cc4c(cc3C1C2)OCO4 (centres undefined)	90.7
COc1ccc2c(c1OC(=O)C13CC4CC(CC(C4)C1)C3)CN1CCc3cc4c(cc3C1C2)OCO4 (centres undefined)	80.2
COc1cc2c(cc1OC)C1Cc3ccc(OC)c(OC(=O)C(C)(C)CCl)c3CN1CC2 (centres undefined)	91.2
CCCC(CCC)C(=O)Oc1c(OC)ccc2c1CN1CCc3cc(OC)c(OC)cc3C1C2 (centres undefined)	97.9
COc1cc2c(cc1OC)C1Cc3ccc(OC)c(OC(=O)c4ccco4)c3CN1CC2 (centres undefined)	80.9

Tested on: HepG2
Experiment: Down regulation of intracellular TG level in human HepG2 cells at 10 uM measured after 24 hrs
Assay type: functional, cell-based
Method in brief: (§1)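 HepG2 cells grown in six-well plates and exposed 24 h to compound at […]. Cells collected in PBS and sonicated (5 s on, 10 s off, 60 s total). Total cholesterol or triglyceride measured with a colorimetric determination kit.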

Compound	Activity
COc1cc2c(cc1OC)C1Cc3ccc(OC)c(OS(=O)(=O)c4c(C(C)C)cc(C(C)C)cc4C(C)C)c3CN1CC2 (centres undefined)	Active
CCCOc1c(OC)ccc2c1CN1CCc3cc4c(cc3C1C2)OCO4 (centres undefined)	Active
COc1ccc2c(c1OCc1ccc([N+](=O)[O-])cc1)CN1CCc3cc4c(cc3C1C2)OCO4 (centres undefined)	Active
CCCCOc1c(OC)ccc2c1CN1CCc3cc4c(cc3C1C2)OCO4 (centres undefined)	Active
COc1cc2c(cc1OC)C1Cc3ccc(OC)c(OC(=O)C4CC4)c3CN1CC2 (centres undefined)	Active

Tested on: HepG2
Experiment: Down regulation of intracellular TC level in human HepG2 cells at 10 uM measured after 24 hrs
Assay type: functional, cell-based
Method in brief: as §1

Compound	Activity
COc1cc2c(cc1OC)C1Cc3ccc(OC)c(OS(=O)(=O)c4c(C(C)C)cc(C(C)C)cc4C(C)C)c3CN1CC2 (centres undefined)	Active
CCCOc1c(OC)ccc2c1CN1CCc3cc4c(cc3C1C2)OCO4 (centres undefined)	Active
COc1ccc2c(c1OCc1ccc([N+](=O)[O-])cc1)CN1CCc3cc4c(cc3C1C2)OCO4 (centres undefined)	Active
COc1cc2c(cc1OC)C1Cc3ccc(OC)c(OC(=O)C4CC4)c3CN1CC2 (centres undefined)	Active
